Reference: ChEMBL document CHEMBL1221385, “Iminoheterocycles as gamma-secretase modulators” (Bioorg Med Chem Lett, 2010)

How the values were obtained:
[1] = Selectivity ratio of total amyloid beta to amyloid beta 42
In short: (§1)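 HEK293 cells stably transfected with APP (Swedish plus London mutations, pcDNA3.1) treated with compound for 5 h; Aβ in conditioned medium read by MSD sandwich immunoassay: Aβ42 with TAG-G2-11/biotin-4G8, Aβ40 with TAG-G2-10/biotin-4G8, total Aβ with TAG-W02/biotin-4G8. IC50 from Aβ42; ratio is total Aβ over Aβ42.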

[2] = molecular target: Gamma-secretase; assay: Inhibition of gamma secretase-mediated amyloid beta42 production in HEK293 cells; format: cell-based, Homo sapiens; in short: as §1
[3] = AUC (0 to 6 hrs) in po dosed rat; format: ADME, organism-based; set-up: time < 6 hr, route oral; conditions: plasma
In short: (§2)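 Rats given a single 10 mg/kg oral dose. Plasma sampled over 0–6 h for AUC and Cmax, with the time of Cmax recorded. Brain level (ng/g) and brain:plasma concentration ratio taken at 6 h.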

[4] = Selectivity ratio of drug level in brain to plasma in rat at 10 mg/kg, po after 6 hrs; format: ADME, organism-based; set-up: dose 10 mg/kg, route oral; conditions: read-out: BPR; in short: as §2
[5] = Cmax in rat at 10 mg/kg, po after 1 hr; format: ADME, organism-based; set-up: dose 10 mg/kg, route oral; conditions: in vivo; in short: as §2
[6] = Drug level in rat brain at 10 mg/kg, po after 6 hrs; format: ADME, organism-based; set-up: dose 10 mg/kg, route oral; conditions: read-out: Drug uptake; in short: as §2
[7] = AUC (0 to 6 hrs) in rat at 10 mg/kg, po; format: ADME, organism-based; set-up: time < 6 hr, dose 10 mg/kg, route oral; conditions: plasma; in short: as §2
[8] = system: Rattus norvegicus; assay: Reduction in amyloid beta 42 level in po dosed rat CSF; set-up: scale not given: the % may be the effect or the level left
[9] = system: Mus musculus; assay: Reduction in total amyloid beta level in CRND8 transgenic mouse plasma at 30 mg/kg, po; format: functional; set-up: scale not given: the % may be the effect or the level left
In short: (§3)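 CRND8 transgenic mice dosed orally at 30 mg/kg. Plasma Aβ42 and total Aβ sampled 3 h after dosing.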

[10] = system: Mus musculus; assay: Reduction in amyloid beta 42 level in transgenic CRND8 mouse plasma at 30 mg/kg, po; format: functional; set-up: scale not given: the % may be the effect or the level left; in short: as §3
[11] = system: Mus musculus; assay: Reduction in amyloid beta 42 level in CRND8 transgenic mouse cortical at 30 mg/kg, po; format: functional; set-up: scale not given: the % may be the effect or the level left
[12] = Cmax in rat at 10 mg/kg, po after 2 hrs; format: ADME, organism-based; set-up: dose 10 mg/kg, route oral; conditions: in vivo; in short: as §2
[13] = system: Brain; assay: Drug level in rat brain at 30 mg/kg, po; conditions: in vivo, read-out: Drug uptake
[14] = system: Rattus norvegicus; assay: Reduction in amyloid beta 42 level in rat CSF at 100 mg/kg, po; set-up: scale not given: the % may be the effect or the level left
[15] = system: Rattus norvegicus; assay: Reduction in amyloid beta 42 level in rat CSF at 30 mg/kg, po; set-up: scale not given: the % may be the effect or the level left
[16] = system: Plasma; assay: Drug level in rat plasma at 30 mg/kg, po; conditions: in vivo

CCN1CCCC(c2ccc(F)cc2)N2C(=O)/C(=C/c3ccc(-n4cnc(C)c4)c(OC)c3)N=C12 (single isomer, unassigned; (-)) [listing 1 of 2 here]
Ratio [1]: 215

COc1cc([C@H](O)C2CNC(=N)N([C@@H](C)c3ccc(F)cc3)C2=O)ccc1-n1cnc(C)c1 (some centres undefined)
IC50 [2]: > 20000 nM

COc1cc(/C=C2\CCCN([C@@H](C)c3ccc(F)cc3)C2=O)ccc1-n1cnc(C)c1
AUC(0-t) at 6 h [3]: 60.4 µM·h

COc1cc(/C=C2\N=C(N3CCCC3)N([C@@H](C)c3ccc(F)cc3)C2=O)ccc1-n1cnc(C)c1
Ratio [1]: 32 | IC50 [2]: 671 nM

COc1cc(/C=C2/C(=O)N([C@@H](C)c3ccc(F)cc3)C(=N)NC2(C)C)ccc1-n1cnc(C)c1
IC50 [2]: > 20000 nM

COc1cc(Cc2c[nH]c(=N)n([C@@H](C)c3ccc(F)cc3)c2=O)ccc1-n1cnc(C)c1
IC50 [2]: 446 nM

CCNC1=N/C(=C\c2ccc(-n3cnc(C)c3)c(OC)c2)C(=O)N1Cc1ccc(F)cc1
Ratio [1]: 104 | IC50 [2]: 72 nM

CCN1CCCC(c2ccc(F)cc2)N2C(=O)/C(=C/c3ccc(-n4cnc(C)c4)c(OC)c3)N=C12 (racemic) [listing 1 of 2 here]
IC50 [2]: 117 nM

CCNC1=N/C(=C\c2ccc(-n3cnc(C)c3)c(OC)c2)C(=O)N1[C@H](CCO)c1ccc(F)cc1
Ratio [1]: 117 | IC50 [2]: 171 nM

COc1cc(/C=C2\N=C3NCCC(c4ccc(F)cc4)N3C2=O)ccc1-n1cnc(C)c1 (single isomer, unassigned; (+))
Ratio [1]: 188 | IC50 [2]: 106 nM

COc1cc(/C=C2\N=C(NCCO)N([C@H](C)c3ccc(F)cc3)C2=O)ccc1-n1cnc(C)c1
Ratio [1]: 27 | IC50 [2]: 63 nM

COc1cc(/C=C2\N=C(NCC3CC3)N([C@@H](C)c3ccc(F)cc3)C2=O)ccc1-n1cnc(C)c1
Ratio [1]: 71 | IC50 [2]: 250 nM

COc1cc(/C=C2\N=C(NCCCO)N([C@H](C)c3ccc(F)cc3)C2=O)ccc1-n1cnc(C)c1
Ratio [1]: 153 | IC50 [2]: 111 nM

CCN1CCCC(c2ccc(F)cc2)N2C(=O)/C(=C/c3ccc(-n4cnc(C)c4)c(OC)c3)N=C12 (racemic) [listing 2 of 2 here]
Ratio [1]: 169

CCN1CCC(c2ccc(F)cc2)N2C(=O)/C(=C/c3ccc(-n4cnc(C)c4)c(OC)c3)N=C12 (single isomer, unassigned; (+))
Ratio [1]: 71 | IC50 [2]: 85 nM

COc1cc(/C=C2\NC(=O)N([C@H](C)c3ccc(F)cc3)C2=O)ccc1-n1cnc(C)c1
IC50 [2]: 3500 nM

COc1cc(/C=C2\N=C(NCC3CC3)N([C@H](C)c3ccc(F)cc3)C2=O)ccc1-n1cnc(C)c1
Ratio [1]: 68 | IC50 [2]: 158 nM

CNC1=N/C(=C\c2ccc(-n3cnc(C)c3)c(OC)c2)C(=O)N1[C@@H](C)c1ccc(F)cc1
Ratio [1]: 25 | IC50 [2]: 411 nM

CCNC1=N/C(=C\c2ccc(-n3cnc(C)c3)c(OC)c2)C(=O)N1[C@@H](C)c1ccc(F)cc1
Ratio [1]: 97 | IC50 [2]: 220 nM

COCCNC1=N/C(=C\c2ccc(-n3cnc(C)c3)c(OC)c2)C(=O)N1[C@@H](C)c1ccc(F)cc1
Ratio [1]: 66 | IC50 [2]: 301 nM

COc1cc(/C=c2/c(=O)n([C@@H](C)c3ccc(F)cc3)c3n2CCCN=3)ccc1-n1cnc(C)c1
IC50 [2]: 7100 nM

COc1cc(/C=C2\N=C(N3CCCCC3)N([C@@H](C)c3ccc(F)cc3)C2=O)ccc1-n1cnc(C)c1
Ratio [1]: 21 | IC50 [2]: 955 nM

COc1cc(/C=C2\N=C(N)N(Cc3ccc(F)cc3)C2=O)ccc1-n1cnc(C)c1
Ratio [1]: 139 | IC50 [2]: 144 nM

COc1cc(/C=C2\N=C3NCCCC(c4ccc(F)cc4)N3C2=O)ccc1-n1cnc(C)c1 (racemic)
Ratio [1]: 40 | IC50 [2]: 503 nM

COc1cc(/C=C2\N=C(N)N([C@H](CCO)c3ccc(F)cc3)C2=O)ccc1-n1cnc(C)c1
Ratio [1]: 87 | IC50 [2]: 229 nM

COc1cc(/C=C2\N=C(NCCO)N([C@@H](C)c3ccc(F)cc3)C2=O)ccc1-n1cnc(C)c1
Ratio [1]: 79 | IC50 [2]: 218 nM

COc1cc(/C=C2\NC(=O)N([C@@H](C)c3ccc(F)cc3)C2=O)ccc1-n1cnc(C)c1
Ratio [1]: 141 | IC50 [2]: 163 nM

CCNC1=N/C(=C\c2ccc(-n3cnc(C)c3)c(OC)c2)C(=O)N1[C@H](CO)c1ccc(F)cc1
Ratio [1]: 200 | IC50 [2]: 91 nM

CCN1CCCC(c2ccc(F)cc2)N2C(=O)/C(=C/c3ccc(-n4cnc(C)c4)c(OC)c3)N=C12 (single isomer, unassigned; (-)) [listing 2 of 2 here]
Kp at 6 h [4]: 0.3 | Cmax [5]: 4.2 µM | concentration at 6 h [6]: 275 ng/g | AUC(0-t) at 6 h [7]: 16.9 µM·h | Activity [8]: 8% | IC50 [2]: 73 nM

COc1cc(/C=C2\N=C(N)N([C@H](CO)c3ccc(F)cc3)C2=O)ccc1-n1cnc(C)c1
Ratio [1]: 113 | IC50 [2]: 139 nM

COC1=N/C(=C\c2ccc(-n3cnc(C)c3)c(OC)c2)C(=O)N1[C@@H](C)c1ccc(F)cc1
Ratio [1]: 23 | IC50 [2]: 864 nM

CCCCNC1=N/C(=C\c2ccc(-n3cnc(C)c3)c(OC)c2)C(=O)N1[C@H](C)c1ccc(F)cc1
Ratio [1]: 42 | IC50 [2]: 92 nM

CCNC1=N/C(=C\c2ccc(-n3cnc(C)c3)c(OC)c2)C(=O)N1[C@H](C)c1ccc(F)cc1
Kp at 6 h [4]: 1.3 | Activity [9]: 10% | Activity [10]: 80% | concentration at 6 h [6]: 914 ng/g | Activity [11]: 12% | AUC(0-t) at 6 h [7]: 10.1 µM·h | Cmax [12]: 2.3 µM | Ratio [1]: 159 | IC50 [2]: 88 nM

COc1cc(/C=C2\N=C3NCC(c4ccc(F)cc4)N3C2=O)ccc1-n1cnc(C)c1 (racemic)
Ratio [1]: 117 | IC50 [2]: 135 nM

COc1cc(/C=C2\N=C(N)N([C@H](C)c3ccc(F)cc3)C2=O)ccc1-n1cnc(C)c1
Ratio [1]: 65 | IC50 [2]: 94 nM

CCCCNC1=N/C(=C\c2ccc(-n3cnc(C)c3)c(OC)c2)C(=O)N1Cc1ccc(F)cc1
Kp at 6 h [4]: 0.7 | concentration [13]: 5.9 µM | concentration at 6 h [6]: 449 ng/g | Activity [14]: 38% | AUC(0-t) at 6 h [7]: 10 µM·h | Cmax [12]: 2.3 µM | Activity [15]: 10% | Ratio [1]: 70 | concentration [16]: 7.1 µM | IC50 [2]: 85 nM

COc1cc(/C=C2\N=C(NCCCO)N([C@@H](C)c3ccc(F)cc3)C2=O)ccc1-n1cnc(C)c1
Ratio [1]: 141 | IC50 [2]: 163 nM

CCCCNC1=N/C(=C\c2ccc(-n3cnc(C)c3)c(OC)c2)C(=O)N1[C@@H](C)c1ccc(F)cc1
Ratio [1]: 78 | IC50 [2]: 258 nM

COCCCNC1=N/C(=C\c2ccc(-n3cnc(C)c3)c(OC)c2)C(=O)N1[C@@H](C)c1ccc(F)cc1
Ratio [1]: 70 | IC50 [2]: 287 nM

COc1cc(/C=C2\N=C(NC3CC3)N([C@@H](C)c3ccc(F)cc3)C2=O)ccc1-n1cnc(C)c1
Ratio [1]: 136 | IC50 [2]: 287 nM

COc1cc(/C=C2\N=C(N)N([C@@H](C)c3ccc(F)cc3)C2=O)ccc1-n1cnc(C)c1
Ratio [1]: 55 | IC50 [2]: 322 nM

CCN1CC(c2ccc(F)cc2)N2C(=O)/C(=C/c3ccc(-n4cnc(C)c4)c(OC)c3)N=C12 (single isomer, unassigned; (-))
Ratio [1]: 159 | IC50 [2]: 56 nM
